41 molecules from ChEMBL document CHEMBL1143136 (J Med Chem, 2008) can be followed below.

Assay [1] concerns HeLa. The experiment in a line: Induction of mitotic arrest in human HeLa cells assessed as monoastral spindle formation after 24 hrs. It counts as functional, cell-based.
Assay [2] deals with HeLa. The assay can be described thus: Cell cycle arrest in human HeLa cells assessed as accumulation at G2/M phase at 5 uM after 24 hrs. It counts as functional. An outline of the steps:
(§1)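 HeLa cells grown in DMEM with 10% FBS at 37 °C, 5% CO2, in 60 mm dishes, exposed to drug for 24 h. Drugs were diluted in medium from 50 mM DMSO stocks. Cells were fixed in 90% methanol at −20 °C and stained with propidium iodide. Flow cytometry gave the percentage of cells with 4N DNA content (G2/M).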

Assay [3] relates to HeLa. The experiment in a line: Cell cycle arrest in human HeLa cells assessed as accumulation at G2/M phase at 1 uM after 24 hrs. Format: functional. Summed up: as §1
Assay [4] concerns HeLa. The assay can be described thus: Induction of mitotic arrest in human HeLa cells after 24 hrs. It counts as functional, cell-based. An outline of the steps:
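A concentration series was given to HeLa cells for 24 h (DMEM, 10% FBS, 37 °C, 5% CO2). Cells were fixed in methanol at −20 °C, then stained with MPM-2 antibody/FITC secondary and propidium iodide. Two-dimensional flow cytometry followed.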

In assay [5] the test system is HeLa. The experiment in a line: Induction of mitotic arrest in human HeLa cells at 1 uM assessed as MPM2 antibody positive cells after 24 hrs. Format: functional. An outline of the steps: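 HeLa cells (DMEM, 10% FBS, 37 °C, 5% CO2) were drug-treated for 24 h, then fixed in 90% methanol at −20 °C. They were labelled with MPM-2 mitotic phospho-epitope antibody plus FITC anti-mouse IgG, and with propidium iodide. Two-dimensional flow cytometry gave the percentage of 4N-arrested cells that were MPM2-positive.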

The nature of assay [6]: cells. The settings on record: Homo sapiens, NCI60.

pEC50: −log10 of the molar value. Where a SMILES comes first, the peptide text is derived from it. The star is where a group is joined. Trt = c1ccc(C(c2ccccc2)(c2ccccc2)*)cc1

Turning to `COC(=O)[C@@H](N)CSC(c1ccccc1)(c1ccccc1)c1ccccc1`, in assay [1], the pEC50 is 5.97. The Activity in assay [2] was found to be 72.4%; in assay [3], 20.2%.

For the molecule `CCCCC(SC[C@H](N)C(=O)O)(c1ccccc1)c1ccccc1`, in assay [1], the pEC50 was 5.85. In addition, the Activity is given as 71.1% in assay [2] and 19.1% in assay [3].

Take `CC(C)C(SC[C@H](N)C(=O)O)(c1ccccc1)c1ccccc1`: the pEC50 in assay [1] is 5.97. For the same molecule, the figures for the Activity in assay [2] and in assay [3] were 59.1% and 22.6%, respectively.

With `N[C@@H](CSC(c1ccccc1)(c1ccc(CO)cc1)c1ccc(CO)cc1)C(=O)O`, the pEC50 in assay [1] is below 5.30.

Turning to `N[C@@H](CSC(c1ccccc1)(c1ccccc1)c1ccc2c(c1)OCO2)C(=O)O`, in assay [1], the pEC50 is 5.86. Also, the Activity in assay [2] is on record as 68%; in assay [3], 24.3%.

Take `N[C@@H](CSC(c1ccccc1)(c1ccccc1)c1ccc2ccccc2c1)C(=O)O`: the negative-log EC50 (pEC50) is 6.48 in assay [1] and 6.22 in assay [4]. The Activity in assay [5] was determined as 79.9%; in assay [3] it was 68.1%.

In the case of `N[C@@H](CSC1(c2ccccc2)c2ccccc2-c2ccccc21)C(=O)O`, in assay [1], the pEC50 was below 5.30.

`NCCCSC(c1ccccc1)(c1ccccc1)c1ccccc1`: the pEC50 in assay [1] is below 5.30.

Take `N[C@@H](CSC1(c2ccc(F)cc2)c2ccccc2-c2ccccc21)C(=O)O`: the pEC50 in assay [1] is below 5.30.

Take `N[C@@H](CSC(c1ccccc1)(c1ccccc1)C1CCCCC1)C(=O)O`: the pEC50 in assay [1] is 5.73. Further, the Activity in assay [2] is 55.2%; in assay [3], 19.9%.

Take `N[C@@H](CSC(c1ccccc1)(c1ccccc1)c1ccc(O)cc1)C(=O)O`: the pEC50 in assay [1] is below 5.30.

Regarding `NCCCCSC(c1ccccc1)(c1ccccc1)c1ccccc1`, in assay [1], the pEC50 is below 5.30.

With `N[C@@H](CSC(c1ccccc1)(c1ccccc1)c1ccccc1)C(=O)NCC(=O)O`, the negative logarithm of the EC50 (pEC50) in assay [1] was below 5.30.

With `N[C@@H](CSC1(c2ccc(Cl)cc2)c2ccccc2-c2ccccc21)C(=O)O`, the pEC50 in assay [1] is below 5.30.

In the case of `CC(=O)N[C@@H](CSC1(c2ccccc2)c2ccccc2-c2ccccc21)C(=O)O`, the pEC50 in assay [1] was below 5.30.

Turning to `COc1ccc(C(SC[C@H](N)C(=O)O)(c2ccccc2)c2ccc(OC)cc2)cc1`, the pEC50 in assay [1] was below 5.30.

As for `N[C@@H](CSC(c1ccccc1)(c1ccc(-c2ccccc2)cc1)c1ccc(-c2ccccc2)cc1)C(=O)O`, the pEC50 in assay [1] was below 5.30.

With `N[C@@H](CSC(c1ccccc1)(c1ccccc1)c1cccc2ccccc12)C(=O)O`, the pEC50 in assay [1] is below 5.30.

For `COc1ccc(C(SC[C@H](N)C(=O)O)(c2ccccc2)c2ccccc2)cc1`, the figures for the negative-log EC50 (pEC50) in assay [1] and in assay [4] were 6.70 and 6.52, respectively. For the same molecule, the Activity in assay [5] is listed as 81.6%; in assay [3] it was 69%.

In the case of `CCC(SC[C@H](N)C(=O)O)(c1ccccc1)c1ccccc1`, the pEC50 in assay [1] is below 5.30.

For `CC(SC[C@H](N)C(=O)O)(c1ccccc1)c1ccccc1`, the pEC50 in assay [1] was below 5.30.

For `NCCSC(c1ccccc1)(c1ccccc1)c1ccccc1`, the pEC50 in assay [1] is 5.97. In addition, the results for the Activity in assay [2] and in assay [3] were 65.8% and 21.1%, respectively.

Regarding `CC(C)(SC(c1ccccc1)(c1ccccc1)c1ccccc1)C(N)C(=O)O` (centres undefined), the pEC50 in assay [1] is below 5.30.

As to `N[C@@H](CSC(c1ccccc1)(c1ccccc1)c1ccc(Cl)cc1)C(=O)O`, the pEC50 in assay [1] was 6.29; in assay [4], 6.18. Further, the values for the Activity in assay [2] and in assay [3] were 74.7% and 48.5%, respectively.

Turning to `Cc1ccc(C(SC[C@H](N)C(=O)O)(c2ccccc2)c2ccc(C)cc2)cc1`, the pEC50 was 6.28 in assay [1] and 6.00 in assay [4]. Moreover, the Activity in assay [2] is on record as 70.9%; in assay [3], 50.8%.

Turning to `O=C(O)C(CSC(c1ccccc1)(c1ccccc1)c1ccccc1)/N=C/c1cccs1` (centres undefined), in assay [1], the pEC50 is below 5.30.

`CC(NC(=O)[C@@H](N)CSC(c1ccccc1)(c1ccccc1)c1ccccc1)C(=O)O` (some centres undefined): the pEC50 in assay [1] is below 5.30.

For the molecule `Cc1ccc(C(SC[C@H](N)C(=O)O)(c2ccc(C)cc2)c2ccc(C)cc2)cc1`, the pEC50 in assay [1] was 5.51. The Activity in assay [2] was found to be 34.1%.

As to `Cc1ccc(C2(SC[C@H](N)C(=O)O)c3ccccc3-c3ccccc32)cc1`, the negative logarithm of the EC50 (pEC50) in assay [1] is below 5.30.

As to `N[C@@H](CSC(c1ccccc1)(c1ccccc1)c1ccc(CO)cc1)C(=O)O`, in assay [1], the pEC50 was below 5.30.

On to `N[C@@H](CSC(c1ccccc1)(c1ccccc1)c1ccc(Br)cc1)C(=O)O`, for which the pEC50 is 6.51 in assay [1] and 6.35 in assay [4]. The Activity in assay [5] worked out at 77.4%; in assay [3] it was 68.7%.

As to `N[C@@H](CSC(c1ccccc1)(c1ccccc1)c1ccc(F)cc1)C(=O)O`, the negative logarithm of the EC50 (pEC50) in assay [1] was 5.81. The Activity in assay [2] amounted to 68.8%; in assay [3] it was 24%.

Turning to `N[C@@H](COC(c1ccccc1)(c1ccccc1)c1ccccc1)C(=O)O`, in assay [1], the pEC50 is below 5.30.

For the molecule `N[C@@H](CSC1(c2cccc3ccccc23)c2ccccc2-c2ccccc21)C(=O)O`, the pEC50 in assay [1] is below 5.30.

With `Cc1ccc(C(SC[C@H](N)C(=O)O)(c2ccccc2)c2ccccc2)cc1`, the pEC50 in assay [1] was 6.68; in assay [4] it was 6.48. The Activity in assay [5] turned out to be 84.1%; in assay [3], 71%.

Consider `N[C@@H](CSC(c1ccccc1)c1ccccc1)C(=O)O`, for which the negative-log EC50 (pEC50) in assay [1] was below 5.30.

Regarding `N[C@@H](CSC(c1ccccc1)(c1ccccc1)c1ccccc1)C(=O)OC(c1ccccc1)c1ccccc1`, the pEC50 in assay [1] is below 5.30.

Turning to `N[C@@H](CSC(c1ccccc1)(c1ccccc1)c1ccccc1)C(=O)N[C@@H](CSC(c1ccccc1)(c1ccccc1)c1ccccc1)C(=O)O` (H-Cys(Trt)-Cys(Trt)-OH), the pEC50 in assay [1] is below 5.30.

Take `COC(=O)[C@H](CC(C)C)NC(=O)[C@@H](N)CSC(c1ccccc1)(c1ccccc1)c1ccccc1` (H-Cys(Trt)-Leu-OMe): in assay [1], the pEC50 is 5.30.

`COC(=O)[C@@H](NC(=O)[C@@H](N)CSC(c1ccccc1)(c1ccccc1)c1ccccc1)C(C)C` (H-Cys(Trt)-Val-OMe): in assay [1], the pEC50 was 5.46. The Activity in assay [2] was determined as 21.8%.

As to `N[C@@H](CSC(c1ccccc1)(c1ccccc1)c1ccccc1)C(=O)O` [S-TRITYL-L-CYSTEINE], the pEC50 was 6.15 in assay [1] and 5.77 in assay [4]. The Activity in assay [2] worked out at 75.8%; in assay [3], 23.1%. In addition, it took 1.31 µM to inhibit growth in assay [6] by half (GI50).
